What was measured:
Cowpox virus [1] = assay: Antiviral activity against Cowpox virus Brighton infected BALB/c mouse assessed as virus-induced mean day of death at 0.3 mg/kg, po treated for 5 days after 1 day of viral inoculation; format: functional, Cowpox virus (Brighton Red)
[2] = Selectivity index, ratio CC50 for HFF cells to EC50 for Vaccinia virus Copenhagen; format: toxicity, cell-based; conditions: human, read-out: Ratio CC50/EC50
Cowpox virus [3] = assay: Antiviral activity against Cowpox virus Brighton infected BALB/c mouse assessed as virus-induced mortality at 0.3 mg/kg, po treated for 5 days after 6 days of viral inoculation; format: functional, Cowpox virus (Brighton Red)
Cowpox virus [4] = assay: Antiviral activity against Cowpox virus Brighton infected BALB/c mouse assessed as virus-induced mean day of death at 1 mg/kg, po treated for 5 days after 1 day of viral inoculation; format: functional, Cowpox virus (Brighton Red)
[5] = Selectivity index, ratio CC50 for HFF cells to EC50 for Vaccinia virus WR; format: toxicity, cell-based; conditions: human, read-out: Ratio CC50/EC50
Cowpox virus [6] = assay: Antiviral activity against Cowpox virus Brighton infected BALB/c mouse assessed as virus-induced mortality at 3 mg/kg, po treated for 5 days after 3 days of viral inoculation; format: functional, Cowpox virus (Brighton Red)
Cowpox virus [7] = assay: Antiviral activity against Cowpox virus Brighton infected BALB/c mouse assessed as virus-induced mean day of death at 3 mg/kg, po treated for 5 days after 6 days of viral inoculation; format: functional, Cowpox virus (Brighton Red)
Cowpox virus [8] = assay: Antiviral activity against Cowpox virus Brighton infected BALB/c mouse assessed as virus-induced mortality at 3 mg/kg, po treated for 5 days after 1 day of viral inoculation; format: functional, Cowpox virus (Brighton Red)
Vaccinia virus [9] = assay: Antiviral activity against Vaccinia virus Copenhagen in HFF cells assessed as reduction plaque formation after 3 days; format: functional, organism-based; conditions: Orthopoxvirus vaccinia, 72 h
Cowpox virus [10] = assay: Antiviral activity against Cowpox virus Brighton infected BALB/c mouse assessed as virus-induced mortality at 0.3 mg/kg, po treated for 5 days after 1 day of viral inoculation; format: functional, Cowpox virus (Brighton Red)
[11] = Selectivity index, ratio CC50 for HFF cells to EC50 for Cowpox virus Brighton; format: toxicity, cell-based; conditions: human, read-out: Ratio CC50/EC50
Cowpox virus [12] = assay: Antiviral activity against Cowpox virus Brighton infected BALB/c mouse assessed as virus-induced mortality at 1 mg/kg, po treated for 5 days after 6 days of viral inoculation; format: functional, Cowpox virus (Brighton Red)
Cowpox virus [13] = assay: Antiviral activity against Cowpox virus Brighton infected BALB/c mouse assessed as virus-induced mean day of death at 1 mg/kg, po treated for 5 days after 3 days of viral inoculation; format: functional, Cowpox virus (Brighton Red)
Cowpox virus [14] = assay: Antiviral activity against Cowpox virus Brighton infected BALB/c mouse assessed as virus-induced mean day of death at 3 mg/kg, po treated for 5 days after 3 days of viral inoculation; format: functional, Cowpox virus (Brighton Red)
Cowpox virus [15] = assay: Antiviral activity against Cowpox virus Brighton infected BALB/c mouse assessed as virus-induced mortality at 0.3 mg/kg, po treated for 5 days after 3 days of viral inoculation; format: functional, Cowpox virus (Brighton Red)
[16] = Cytotoxicity against HFF cells after 7 days by neutral red assay; format: cell-based; conditions: human
Outline: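 Confluent non-dividing HFF cells (2.5 x 10^4 cells/well) were exposed to a drug concentration series for 7 days at 37°C. Monolayers were then neutral red-stained, and the CC50 is the concentration cytotoxic to 50% of uninfected cells. Values are the mean of ≥2 assays ± standard deviation.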

Cowpox virus [17] = assay: Antiviral activity against Cowpox virus Brighton infected BALB/c mouse assessed as virus-induced mortality at 3 mg/kg, po treated for 5 days after 6 days of viral inoculation; format: functional, Cowpox virus (Brighton Red)
Cowpox virus [18] = assay: Antiviral activity against Cowpox virus Brighton infected BALB/c mouse assessed as virus-induced mean day of death at 1 mg/kg, po treated for 5 days after 6 days of viral inoculation; format: functional, Cowpox virus (Brighton Red)
Cowpox virus [19] = assay: Antiviral activity against Cowpox virus Brighton infected BALB/c mouse assessed as virus-induced mean day of death at 0.3 mg/kg, po treated for 5 days after 6 days of viral inoculation; format: functional, Cowpox virus (Brighton Red)
Vaccinia virus [20] = assay: Antiviral activity against Vaccinia virus WR in HFF cells assessed as reduction plaque formation after 3 days; format: functional, organism-based; conditions: Orthopoxvirus vaccinia, 72 h
Cowpox virus [21] = assay: Antiviral activity against Cowpox virus Brighton infected BALB/c mouse assessed as virus-induced mortality at 1 mg/kg, po treated for 5 days after 3 days of viral inoculation; format: functional, Cowpox virus (Brighton Red)
Cowpox virus [22] = assay: Antiviral activity against Cowpox virus Brighton in HFF cells assessed as reduction plaque formation after 3 days; format: functional, organism-based, Cowpox virus (Brighton Red); conditions: 72 h
Cowpox virus [23] = assay: Antiviral activity against Cowpox virus Brighton infected BALB/c mouse assessed as virus-induced mortality at 1 mg/kg, po treated for 5 days after 1 day of viral inoculation; format: functional, Cowpox virus (Brighton Red)
Cowpox virus [24] = assay: Antiviral activity against Cowpox virus Brighton infected BALB/c mouse assessed as virus-induced mean day of death at 0.3 mg/kg, po treated for 5 days after 3 days of viral inoculation; format: functional, Cowpox virus (Brighton Red)
Cowpox virus [25] = assay: Antiviral activity against Cowpox virus Brighton infected BALB/c mouse assessed as virus-induced mortality at 15 mg/kg, ip treated for 5 days after 6 days of viral inoculation; format: functional, Cowpox virus (Brighton Red); conditions: route intraperitoneal
Cowpox virus [26] = assay: Antiviral activity against Cowpox virus Brighton infected BALB/c mouse assessed as virus-induced mean day of death at 15 mg/kg, ip treated for 5 days after 6 days of viral inoculation; format: functional, Cowpox virus (Brighton Red); conditions: route intraperitoneal
Cowpox virus [27] = assay: Antiviral activity against Cowpox virus Brighton infected BALB/c mouse assessed as virus-induced mortality at 25 mg/kg, ip treated for 5 days after 6 days of viral inoculation; format: functional, Cowpox virus (Brighton Red); conditions: route intraperitoneal
Cowpox virus [28] = assay: Antiviral activity against Cowpox virus Brighton infected BALB/c mouse assessed as virus-induced mean day of death at 25 mg/kg, ip treated for 5 days after 6 days of viral inoculation; format: functional, Cowpox virus (Brighton Red); conditions: route intraperitoneal
Cowpox virus [29] = assay: Antiviral activity against Cowpox virus Brighton infected BALB/c mouse assessed as virus-induced mortality at 15 mg/kg, ip once daily for 5 days; format: functional, Cowpox virus (Brighton Red); conditions: route intraperitoneal
Cowpox virus [30] = assay: Antiviral activity against Cowpox virus Brighton infected BALB/c mouse assessed as virus-induced mortality at 5 mg/kg, ip treated for 5 days after 6 days of viral inoculation; format: functional, Cowpox virus (Brighton Red); conditions: route intraperitoneal
Cowpox virus [31] = assay: Antiviral activity against Cowpox virus Brighton infected BALB/c mouse assessed as virus-induced mean day of death at 5 mg/kg, ip treated for 5 days after 6 days of viral inoculation; format: functional, Cowpox virus (Brighton Red); conditions: route intraperitoneal
Cowpox virus [32] = assay: Antiviral activity against Cowpox virus Brighton infected BALB/c mouse assessed as virus-induced mortality at 15 mg/kg, ip treated for 5 days after 3 days of viral inoculation; format: functional, Cowpox virus (Brighton Red); conditions: route intraperitoneal
Monkeypox virus = assay: Antiviral activity against Monkeypox virus in HFF cells assessed as inhibition of viral replication after 7 days; format: functional, organism-based; conditions: 168 h
Camelpox virus = assay: Antiviral activity against Camelpox virus in HFF cells assessed as inhibition of viral replication after 7 days; format: functional, organism-based; conditions: 168 h
Cowpox virus [33] = assay: Antiviral activity against Cowpox virus Brighton infected BALB/c mouse assessed as virus-induced mean day of death at 3 mg/kg, po treated for 5 days after 1 day of viral inoculation; format: functional, Cowpox virus (Brighton Red)
Vaccinia virus [34] = assay: microbe, parasite or virus in culture; conditions: Orthopoxvirus vaccinia, Copenhagen, HFF, 168 h
Cowpox virus [35] = assay: Antiviral activity against Cowpox virus Brighton infected BALB/c mouse assessed as virus-induced mortality at 10 mg/kg, po treated for 5 days after 1 day of viral inoculation; format: functional, Cowpox virus (Brighton Red)
Cowpox virus [36] = assay: Antiviral activity against Cowpox virus Brighton infected BALB/c mouse assessed as virus-induced mean day of death at 10 mg/kg, po treated for 5 days after 1 day of viral inoculation; format: functional, Cowpox virus (Brighton Red)
Cowpox virus [37] = assay: Antiviral activity against Cowpox virus Brighton infected BALB/c mouse assessed as virus-induced mortality at 10 mg/kg, po treated for 5 days after 6 days of viral inoculation; format: functional, Cowpox virus (Brighton Red)
Variola virus = assay: microbe, parasite or virus in culture; conditions: HFF, 168 h
Cowpox virus [38] = assay: Antiviral activity against Cowpox virus Brighton infected BALB/c mouse assessed as virus-induced mortality at 10 mg/kg, po treated for 5 days after 3 days of viral inoculation; format: functional, Cowpox virus (Brighton Red)
Cowpox virus [39] = assay: Antiviral activity against Cowpox virus Brighton in HFF cells assessed as inhibition of viral replication after 7 days; format: functional, organism-based, Cowpox virus (Brighton Red); conditions: 168 h
Cowpox virus [40] = assay: Antiviral activity against Cowpox virus Brighton infected BALB/c mouse assessed as virus-induced mean day of death at 10 mg/kg, po treated for 5 days after 3 days of viral inoculation; format: functional, Cowpox virus (Brighton Red)
Cowpox virus [41] = assay: Antiviral activity against Cowpox virus Brighton infected BALB/c mouse assessed as virus-induced mean day of death at 10 mg/kg, po treated for 5 days after 6 days of viral inoculation; format: functional, Cowpox virus (Brighton Red)
Ectromelia virus Moscow = assay: Antiviral activity against Ectromelia virus Moscow in HFF cells assessed as inhibition of viral replication after 7 days; format: functional, organism-based; conditions: 168 h

| SMILES | selectivity ratio [2] | Activity (Cowpox virus [4]) | selectivity ratio [5] | Activity (Cowpox virus [6]) | Activity (Cowpox virus [7]) | Activity (Cowpox virus [8]) | EC50 (Vaccinia virus [9]) | selectivity ratio [11] | Activity (Cowpox virus [12]) | Activity (Cowpox virus [13]) | Activity (Cowpox virus [14]) | CC50 at 168 h [16] | Activity (Cowpox virus [17]) | Activity (Cowpox virus [18]) | EC50 (Vaccinia virus [20]) | Activity (Cowpox virus [21]) | EC50 (Cowpox virus [22]) | Activity (Cowpox virus [23]) | also measured |
| --- | --- | --- | --- | --- | --- | --- | --- | --- | --- | --- | --- | --- | --- | --- | --- | --- | --- | --- | --- |
| CCCCCCCCCCCCCCCCOCCCOP(=O)(O)CO[C@H](CO)Cn1ccc(N)nc1=O [BRINCIDOFOVIR] | 300 | 13.7 days | 323 | 27% | 9.9 days | 0% | 140 nM | 175 | 100% | 12 days | 16.3 days | 42000 nM | 100% | 9.9 days | 130 nM | 100% | 240 nM | 20% | Activity (Cowpox virus [1]): 11.7 days; Activity (Cowpox virus [3]): 100%; Activity (Cowpox virus [10]): 73%; Activity (Cowpox virus [15]): 87%; Activity (Cowpox virus [19]): 10 days; Activity (Cowpox virus [24]): 12.8 days |
| Nc1ccn(C[C@@H](CO)OCP(=O)(O)O)c(=O)n1.O.O [CIDOFOVIR] | > 10.9 | – | ≥ 9.6 | – | – | – | 29200 nM | > 7.7 | – | – | – | > 317000 nM | – | – | 33000 nM | – | 41100 nM | – | Activity (Cowpox virus [25]): 60%; Activity (Cowpox virus [26]): 12.8 days; Activity (Cowpox virus [27]): 80%; Activity (Cowpox virus [28]): 11.5 days; Activity (Cowpox virus [29]): 0%; Activity (Cowpox virus [30]): 93%; Activity (Cowpox virus [31]): 11.2 days; Activity (Cowpox virus [32]): 0% |
| O=C(NN1C(=O)[C@@H]2[C@@H]3C=C[C@@H]([C@H]4C[C@@H]34)[C@@H]2C1=O)c1ccc(C(F)(F)F)cc1 [TECOVIRIMAT] | > 2000 | 9.4 days | > 1000 | 33% | 13.5 days | 20% | 50 nM | > 208 | 100% | 14.4 days | 15.2 days | > 100000 nM | 80% | 9.5 days | 100 nM | 100% | 480 nM | 100% | EC50 (Monkeypox virus): ≤ 70 nM; EC50 (Camelpox virus): ≤ 70 nM; Activity (Cowpox virus [33]): 11.3 days; EC50 (Vaccinia virus [34]): ≤ 70 nM; Activity (Cowpox virus [35]): 73%; Activity (Cowpox virus [36]): 13.2 days; Activity (Cowpox virus [37]): 100%; EC50 (Variola virus): ≤ 70 nM; Activity (Cowpox virus [38]): 13%; EC50 (Cowpox virus [39]): ≤ 70 nM; Activity (Cowpox virus [40]): 15.5 days; Activity (Cowpox virus [41]): 13.5 days; EC50 (Ectromelia virus Moscow): ≤ 70 nM |

From ChEMBL document CHEMBL1137648, “Synergistic efficacy of the combination of ST-246 with CMX001 against orthopoxviruses” (Antimicrob Agents Chemother, 2007)
